# Compounds with a hit are over-represented: about 2.3% of the library has one in this group of screens.
# ERp5 inh – blocks human ERp5 reductase activity on insulin. ERp5 insulin aggregation, absorbance 650 nm, 90 min. inhibition, % at 9.99 µM. AID 651711. hit rate 0.05% among 350,000;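 active means mean replicate inhibition above about 25%, with every replicate also reaching it, limit read from the data, passing the limit was not always enough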
# Statin myotox sup – suppression of simvastatin myotoxicity | C2C12 myotubes + simvastatin, ATP luminescence, 48 h; scaled: DMSO 0, geranylgeraniol control 100 | rescue of ATP level, % at 7.49 µM | hit rate 0.78% among 330,000 | AID 602340;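 active means mean ATP rescue above about 67%, or every replicate alone reaching that limit, limit read from the data, passing the limit was not always enough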;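 further: myotubes were challenged with 10 µM simvastatin during compound exposure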
# Cneo AK release – causes C. neoformans cell lysis | adenylate kinase release luminescence, 4 h; normalised: neutral wells 0, clomiphene wells 100 | lysis activity, % at 15 µM | hit rate 0.2% among 360,000 | AID 651654;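 active means mean lysis activity across replicates of at least 80%, whatever share of replicates individually reach that level; inactive means mean lysis activity below 80%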
#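 Assay system: C. neoformans cells. Amount: yeast cell density of 5 × 10^6 cells/mL. Technique: AK luminescence. Buffer or medium: YPD. Times: static 4 h at 37 °C with compound, 1 h detection. Dosing: single-point compound dose. Read-out: lysis from increased AK signal.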
# CFTR F508del cor – CFTR F508del correction in bronchial cells; activity (quench increase), % at 7.58 µM; CFBE cells, YFP halide quenching; stimulated with forskolin plus potentiator P3; % fluorescence drop versus neutral controls; hit rate 0.36% among 350,000;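 active means mean added fluorescence quench of at least 8% versus neutral control, with both replicates also reaching 8%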;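 further: cells transiently co-express mutant CFTR-F508del with the halide-sensitive YFP; corrector assay measuring rescue of mutant channel to the surface after 24 h compound exposure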
# DENV2 CPE rescue – inhibitors of DENV2 cytopathic effect; DENV2-infected cells, cytopathic effect rescue, plate reader; CPE inhibition, % at 9.99 µM; hit rate 1.7% among 350,000; AID 651640; in the data active means CPE inhibition above about 20%, passing the limit was not always enough; tested in BHK-21 cells;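 further: 0% = median of neutral control wells and 100% = median of positive control wells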
# PDI turbidity – blocks human protein disulfide isomerase activity; P07237; hit rate 0.052% among 350,000; inhibition, % at 10 µM; AID 588391; PDI insulin aggregation turbidity, A650, 90 min;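 active means mean inhibition across replicates of 30% or more, whatever share of single replicates reach that level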
# Target sequence (P07237 whole entry, looked up): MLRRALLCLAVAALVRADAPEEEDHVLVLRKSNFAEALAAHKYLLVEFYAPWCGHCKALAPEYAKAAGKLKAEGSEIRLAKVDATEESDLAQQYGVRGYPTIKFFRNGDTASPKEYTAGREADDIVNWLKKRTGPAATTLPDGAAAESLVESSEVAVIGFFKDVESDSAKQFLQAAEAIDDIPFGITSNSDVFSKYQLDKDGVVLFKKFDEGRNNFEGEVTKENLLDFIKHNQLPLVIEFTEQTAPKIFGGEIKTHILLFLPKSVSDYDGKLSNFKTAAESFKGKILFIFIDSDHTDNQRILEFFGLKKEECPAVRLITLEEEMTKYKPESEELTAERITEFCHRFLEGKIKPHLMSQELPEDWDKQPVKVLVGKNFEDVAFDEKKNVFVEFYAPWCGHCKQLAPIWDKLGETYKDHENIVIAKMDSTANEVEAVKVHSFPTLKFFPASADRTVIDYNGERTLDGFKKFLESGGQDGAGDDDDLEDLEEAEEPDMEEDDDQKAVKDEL
# An asterisk follows results filed as active; ? = inconclusive; / = no result given; ! = not active in a repeat.
SMILES,ERp5 inh,Statin myotox sup,Cneo AK release,CFTR F508del cor,DENV2 CPE rescue,PDI turbidity
CC(C)C[C@H](NC(=O)c1nc[nH]c1C(=O)N1CCC(C)CC1)C(=O)OC(C)(C)C,1,5,3,-1,82*,-1
O=S(=O)(c1ccccc1)N1CCCCN2[C@H](C1)[C@@H](c1ccc(-c3ccccc3F)cc1)[C@@H]2CO,/,-4,4,0,/,/
O=C1c2c(Br)c(Br)c(Br)c(Br)c2C(=O)N1c1ccccn1,-4,27,-1,0,6,-2
C[C@@H]1CN([C@H](C)CO)C(=O)c2cc(NC(=O)Nc3cccc4ccccc34)ccc2O[C@@H](C)CCCCO[C@@H]1CN(C)S(=O)(=O)c1ccc(F)cc1,-12,4,2,1,-2,/
C[C@H](CO)N1C[C@H](C)[C@H](CN(C)C(=O)Cc2ccccc2)OCCCC[C@H](C)Oc2ccc(NC(=O)Nc3ccc(C(F)(F)F)cc3)cc2C1=O,2,97*,-3,4,12,/
CC1=C(C(=O)OC2CCCC2)C(c2ccc(C)o2)C2=C(CC(c3cccs3)CC2=O)N1 (stereo not drawn),/,102*,-10,/,/,1
CC1(Oc2cccc(F)c2)CCN(Cc2ccc3ccccc3c2)C1 (stereo not drawn),4,-34,1,0,-7,1
C[C@@H]1CN([C@@H](C)CO)C(=O)c2cc(NC(=O)c3ccncc3)ccc2O[C@@H](C)CCCCO[C@H]1CN(C)C(=O)Nc1ccc(F)cc1,7,/,-4,-4,-2,/
O=C(c1ccc(S(=O)(=O)NCC2CCCO2)cc1)N1CCN(c2cccc(Cl)c2)CC1 (stereo not drawn),-10,/,/,16*,-1,3
C[C@H]1CCCCO[C@H](CN(C)Cc2ccc(Cl)c(Cl)c2)[C@@H](C)CN([C@@H](C)CO)C(=O)c2cc(NC(=O)c3ccccc3)ccc2O1,-3,/,1,2,-5,/
CC(=O)NNC(=O)CSc1nnc(-c2ccccc2)c(-c2ccccc2)n1,4,-7,93*,4,2,6
C[C@@H]1CCCCO[C@H](CN(C)C(=O)Nc2ccc(C(F)(F)F)cc2)[C@H](C)CN([C@@H](C)CO)C(=O)c2cc(NC(=O)c3ccncc3)ccc2O1,-3,/,-14,3,22*,/
C[C@H]1CN([C@@H](C)CO)S(=O)(=O)c2ccc(Br)cc2O[C@H]1CN(C)C(=O)CN(C)C,-3,16,-1,2,38*!,/
CC(C)NC(=O)N1C[C@H]2[C@@H](c3ccccc31)[C@@H](CO)N2C(=O)c1ccccn1,2,-37,-1,0,115*,/
Cc1ccc(S(=O)(=O)N(C)C[C@H]2OCCCC[C@@H](C)Oc3ccc(NC(=O)NC4CCCCC4)cc3C(=O)N([C@@H](C)CO)C[C@H]2C)cc1,-4,/,-3,-1,-3,/
O=C(NC1CCCC1)C1CCN(C(=O)NCc2ccccc2)CC1,-2,/,/,0,6,-8
C[C@H]1CCCCO[C@H](CN(C)Cc2ccc(C(F)(F)F)cc2)[C@@H](C)CN([C@@H](C)CO)C(=O)c2cc(NC(=O)Nc3cccc4ccccc34)ccc2O1,/,/,1,3,-18,/
C[C@@H]1CCCCO[C@H](CN(C)CC2CC2)[C@H](C)CN([C@@H](C)CO)C(=O)c2cc(NS(=O)(=O)c3cccs3)ccc2O1,2,/,/,-3,42*,/
O=C(NCc1cccs1)C1(S(=O)(=O)c2ccccc2)CC=CC1,3,-8,5,3,-19,-6
O=C(O)c1ccc(N/N=C/c2ccc(-c3ccc(Br)cc3)o2)cc1,-5,72*,-3,0,-5,-8
CCCC#Cc1ccc2c(c1)O[C@H](CN(C)Cc1cccnc1)[C@@H](C)CN([C@@H](C)CO)S2(=O)=O,-2,-50,-4,/,25*,/
COc1ccccc1CNC(=O)C[C@@H]1C[C@@H]2c3cc(NS(=O)(=O)c4ccc(F)cc4)ccc3O[C@@H]2[C@H](CO)O1,5,3,-4,5,1,/
C[C@H](CO)N1C[C@H](C)[C@H](CN(C)C(=O)Nc2ccc(F)cc2)Oc2ncc(C#Cc3ccccc3)cc2C1=O,/,48,/,-1,/,/
Cc1ccc(C2=[N+]([O-])C3(CCCCC/C3=N\O)N(O)C2(C)C)o1 (stereo not drawn),/,/,1,/,/,-5
Cc1noc(C)c1S(=O)(=O)Nc1ccc2c(c1)C(=O)N([C@@H](C)CO)C[C@H](C)[C@@H](CN(C)S(=O)(=O)c1ccc(F)cc1)O2,7,2,/,-2,2,/
SMILES,ERp5 inh,Statin myotox sup,Cneo AK release,CFTR F508del cor,DENV2 CPE rescue,PDI turbidity
COc1ccc(-c2ccc3c(c2)[C@@H]2[C@@H](CCN2Cc2ccccc2F)[C@H](CO)N3)cc1,-3,/,/,3,23*,/
O=C(CCCn1c(=O)oc2ccccc21)Nc1ccccc1,1,6,-1,-1,-1,-6
COCC(=O)N1CC2(C1)CN(Cc1ccccc1F)[C@H](CO)c1[nH]c3cc(OC)ccc3c12,34*,/,/,1,0,/
CCCCCCN1C[C@H](O)[C@@H](n2cc(-c3ccc(F)cc3)nn2)C[C@@H]1c1ccccc1,-4,0,13,4,?,7
CCc1ccc(CCC(=O)Nc2sc(C)c(C)c2C(=O)OC)o1,8,94*,-3,-4,4,-2
COc1ccc(-c2oc3ccc(-c4cc(OC)c(OC)c(OC)c4)cc3c2-c2ccc(OC)nc2)cc1,-7,-4,0,0,80*,3
CC(C)(C)NC(=O)CSc1nnc(-c2ccccc2)c(-c2ccccc2)n1,/,-8,-1,/,/,10
COc1ccc(CN(C)C[C@H]2OCCCC[C@H](C)Oc3ccc(NS(=O)(=O)c4ccc(Cl)cc4)cc3C(=O)N([C@@H](C)CO)C[C@H]2C)cc1,2,/,2,2,-7,/
C[C@H]1CN([C@@H](C)CO)C(=O)Cc2cc(NC(=O)CCCCCC(=O)Nc3ccccc3N)ccc2O[C@@H]1CN(C)Cc1ccc(C(F)(F)F)cc1,9,?,1,1,-5,/
N#C[C@@H]1[C@@H](c2ccccc2-c2ccccc2F)[C@H](CO)N1C(=O)C1CC1,-1,/,/,1,-10,/
COc1cc(NC(=O)[C@@H]2CCCN2S(=O)(=O)c2cccc3cccnc23)cc(OC)c1OC,-1,87*,-1,4,-6,-3
C[C@]12C(=O)N(c3ccccc3)C(=O)N1[C@@H]1c3ccccc3OC[C@@H]1[C@H]2c1ccccc1,2,2,-1,0,97*,-7
CC1CN(S(=O)(=O)c2ccc(C(=O)N3CCc4ccccc43)cc2)CC(C)O1 (stereo not drawn),-8,1,0,16*,12,-6
O=C(C1CCC1)N1CC2(C1)[C@@H](c1ccccc1)[C@@H](CO)N2C(=O)c1cccnc1,-7,/,/,1,0,/
CCCCN(C(=O)c1cc(-c2ccco2)nc2ccccc12)c1c(N)n(CCCC)c(=O)[nH]c1=O,-2,19,/,1,109*,-4
CCOC(=O)C1=CN(CC)S(=O)(=O)NC1c1cccc(OC)c1 (stereo not drawn),1,-2,2,-1,24*,-17
COc1ccc2c3c([nH]c2c1)[C@H](CO)N(C(=O)c1ccccc1)CC31CCN(C)CC1,1,/,/,0,11,/
C[C@@H]1CN([C@H](C)CO)C(=O)c2cc(NC(=O)Cc3ccccc3)ccc2O[C@H]1CN(C)C(=O)NC1CCCCC1,-4,10,-3,-2,-8,/
Cc1ccc2ncccc2c1,-4,2,0,-1,55*,/
O=C(C[C@@H]1C=C[C@@H](NC(=O)C2CCC2)[C@H](CO)O1)NC1CCC1,1,5,96*,-2,1,/
COc1cc2c(cc1OC)C(=O)CCS2,/,125*,-2,/,/,7
COc1ccc(NC(=O)Nc2ccc3c(c2)C(=O)N([C@H](C)CO)C[C@H](C)[C@@H](CN(C)C(=O)NC2CCCCC2)O3)cc1,-2,9,0,0,39*!,-1
Cc1ccc(NC(=S)NCC23C=CC(O2)C2C(=O)N(c4ccc(C)cc4)C(=O)C23)cc1 (stereo not drawn),3,/,-2,1,49*,0
